Results reported in publication PMC5160999 (ChemMedChem, 2016).
Values after ≈ are worked out from the molar mass of the structure shown. Read-outs that look alike come from different tables or passages of the source.

What was measured:
A. baumannii [1] = assay: Synergy/antagonism two-drug combination assay, A. baumannii; format: cell-based
[2] = molecular target: T1, human geranylgeranyl diphosphate synthase (HsGGPPS) (Homo sapiens, UniProt O95749); assay: HsGGPPS inhibition; format: biochemical
T1 sequence (O95749 1-300): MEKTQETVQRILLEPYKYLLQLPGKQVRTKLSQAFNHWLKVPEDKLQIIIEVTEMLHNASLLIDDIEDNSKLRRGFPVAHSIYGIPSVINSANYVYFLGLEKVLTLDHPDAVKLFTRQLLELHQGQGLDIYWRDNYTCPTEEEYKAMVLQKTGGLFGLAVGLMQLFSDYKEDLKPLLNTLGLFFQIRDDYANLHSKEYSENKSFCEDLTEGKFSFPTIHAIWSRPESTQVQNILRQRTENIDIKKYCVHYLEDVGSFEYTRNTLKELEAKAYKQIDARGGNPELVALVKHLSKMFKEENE

E. coli [3] = assay: E. coli growth inhibition assay; format: cell-based; settings: Escherichia coli
Procedure, shortened: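 E. coli K-12 or BL21(DE3). Overnight starter culture diluted 1000-fold and grown to OD600 ~0.3, then diluted 500-fold into LB. Test compound added as a 3-fold series from 1 mm to 46 nm. Incubated 12 h at 37°C with shaking at 200 RPM; growth read as A600. IC50 by nonlinear regression. Rescue arm: farnesol 200 μm in the medium. Duplicate experiments, mean±SD.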

SmFPPS = SmFPPS (Schistosoma mansoni, UniProt G4VEL6); assay: SmFPPS inhibition, phosphate release assay; format: biochemical
Procedure, shortened: (§1)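 Purified enzyme (25 ng) preincubated with inhibitor for 10 min at room temperature in pH 7.0 buffer (10 mM HEPES, 150 mM NaCl, 5 mM MgCl2). Inhibitor stocks were 10 mM in DMSO or basic water, serially diluted from 1 mM to 1 nM. Reaction mix: 50 μM GPP, 50 μM IPP, purine nucleoside phosphorylase, inorganic phosphatase, ~600 μM MESG.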

K. pneumoniae [4] = assay: Synergy/antagonism two-drug combination assay, K. pneumoniae; format: cell-based
PaFPPS = PaFPPS (Pseudomonas aeruginosa, UniProt Q9HWY4); assay: PaFPPS inhibition, phosphate release assay; format: biochemical
Procedure, shortened: as §1

B. subtilis = B. subtilis growth inhibition assay; format: cell-based; settings: Bacillus subtilis, read-out: IC50 B. subtilis
Procedure, shortened: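 B. subtilis ATCC 6051 grown overnight in LB and diluted 1000-fold in fresh LB. Test compound added as a 3-fold series from 1 mm to 46 nm. Incubated overnight at 37°C with shaking at 200 RPM; inhibition read from OD600.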

P. aeruginosa = assay: Synergy/antagonism two-drug combination assay, P. aeruginosa; format: cell-based
[5] = test system: E. coli, A. baumannii, K. pneumoniae and P. aeruginosa; assay: Synergy of 11 with fosmidomycin, mean over four Gram-negative bacteria; format: cell-based
M. smegmatis = M. smegmatis growth inhibition; format: cell-based, Mycobacterium smegmatis
HEK293 = HEK293 toxicity assay; format: cell-based; settings: Homo sapiens, HEK293, read-out: IC50 HEK293
HsFPPS = molecular target: T2, HsFPPS (Homo sapiens, UniProt P14324); assay: HsFPPS inhibition, phosphate release assay; format: biochemical, H. sapiens
T2 sequence (P14324 1-419): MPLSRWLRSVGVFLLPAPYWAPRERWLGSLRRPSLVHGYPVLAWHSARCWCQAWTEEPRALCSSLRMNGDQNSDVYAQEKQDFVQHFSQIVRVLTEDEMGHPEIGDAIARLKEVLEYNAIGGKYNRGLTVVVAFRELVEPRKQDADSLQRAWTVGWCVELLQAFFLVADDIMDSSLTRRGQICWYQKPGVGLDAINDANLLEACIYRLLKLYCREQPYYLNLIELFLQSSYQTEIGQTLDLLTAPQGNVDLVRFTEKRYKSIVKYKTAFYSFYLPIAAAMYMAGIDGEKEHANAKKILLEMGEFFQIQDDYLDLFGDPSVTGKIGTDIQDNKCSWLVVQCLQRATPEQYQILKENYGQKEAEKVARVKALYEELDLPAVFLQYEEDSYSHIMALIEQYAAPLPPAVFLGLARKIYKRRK

[6] = test system: E. coli BL21(DE3) with PaFPPS overexpression; assay: Growth inhibition of E. coli overexpressing PaFPPS; format: cell-based; settings: Escherichia coli
[7] = test system: E. coli, P. aeruginosa, K. pneumoniae and A. baumannii; assay: Growth inhibition, four Gram-negative bacteria taken together; format: cell-based; settings: read-out: IC50, activity against all four Gram-negatives
EcFPPS = EcFPPS (Escherichia coli, UniProt P22939); assay: EcFPPS inhibition, phosphate release assay; format: biochemical, E. coli
Chain of EcFPPS (P22939 whole entry): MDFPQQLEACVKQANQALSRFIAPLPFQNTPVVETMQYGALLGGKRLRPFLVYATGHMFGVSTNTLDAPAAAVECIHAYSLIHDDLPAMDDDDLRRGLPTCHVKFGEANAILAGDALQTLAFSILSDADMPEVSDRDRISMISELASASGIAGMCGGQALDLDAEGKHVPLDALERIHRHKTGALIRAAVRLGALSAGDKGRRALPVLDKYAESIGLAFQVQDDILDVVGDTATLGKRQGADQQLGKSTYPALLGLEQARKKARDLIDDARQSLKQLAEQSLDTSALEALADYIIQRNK
Procedure, shortened: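 Purified recombinant FPPS (25 ng) preincubated with test compound for 10 min at room temperature in pH 7.0 buffer (10 mm HEPES, 150 mm NaCl, 5 mm MgCl2). Compound diluted from 1 mm to 1 nm. Reaction started with 50 μm GPP, 50 μm IPP, purine nucleoside phosphorylase, inorganic phosphatase and ~600 μm MESG.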

A. baumannii [8] = assay: A. baumannii growth inhibition assay; format: cell-based; settings: Acinetobacter baumannii
Procedure, shortened: (§2)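 Strains: A. baumannii ATCC 19606, K. pneumoniae ATCC 27736 and P. aeruginosa PA01, grown overnight in cation-adjusted Mueller-Hinton broth. Cultures diluted 1000-fold in fresh broth, with test compound as a 3-fold series from 1 mm to 46 nm. Incubated overnight at 37°C, 200 RPM; OD600 read. Rescue arm: farnesol 200 μm in the medium. Duplicate experiments, mean±SD.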

K. pneumoniae [9] = assay: K. pneumoniae growth inhibition assay; format: cell-based; settings: Klebsiella pneumoniae
Procedure, shortened: as §2

[10] = test system: S. aureus (Newman strain); assay: S. aureus growth inhibition assay; format: cell-based; settings: Staphylococcus aureus, read-out: IC50 S. aureus
Procedure, shortened: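 S. aureus Newman grown overnight in tryptic soy broth, then diluted 1000-fold in fresh medium. Test compound dosed as a 3-fold series from 1 mm to 46 nm. Incubated at 37°C, 200 RPM, overnight; growth read as OD600.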

E. coli [11] = assay: Synergy/antagonism two-drug combination assay, E. coli; format: cell-based
TbFPPS = TbFPPS (Trypanosoma brucei, UniProt Q86C09); assay: TbFPPS inhibition, phosphate release assay; format: biochemical
Procedure, shortened: as §1

P. aeruginosa (PA01) = assay: P. aeruginosa growth inhibition assay; format: cell-based; settings: Pseudomonas aeruginosa
Procedure, shortened: as §2

[12] = A. baumannii, combination of 11 with fosmidomycin
[13] = K. pneumoniae, combination of 11 with fosmidomycin
[14] = P. aeruginosa, combination of 11 with fosmidomycin
[15] = E. coli, combination of 11 with fosmidomycin

`O=P([O-])(O)C(C[n+]1ccn(CCCc2ccc(F)c(F)c2)c1)P(=O)(O)O` (stereo not shown) [compound 11, Hydrogen (2-(3-(3-(3,4-difluorophenyl)propyl)-1H-imidazol-3-ium-1-yl)-1-phosphonoethyl) phosphonate] was tested, and the FIC (A. baumannii [1]; [12]) was 0.37 ± 0.17, the “FIC Index” value (A. baumannii [1]; [12]) was 0.64 ± 0.23 and the MIC (A. baumannii [1]; Acinetobacter baumannii) was 6 µg/mL. It also gave an IC50 [2] of 390 ± 73 nM, an IC50 (E. coli [3]; read-out: IC50 E. coli) of 2.1 ± 0.57 µg/mL (≈ 5.12 µM) and an IC50 (E. coli [3]; read-out: IC50 with RA) of 19 ± 4.1 µg/mL (≈ 46.3 µM). It also gave an IC50 (E. coli [3]; read-out: IC50 without RA) of 2.1 ± 0.57 µg/mL (≈ 5.12 µM), an IC50 (SmFPPS) of 570 ± 110 nM and an FIC (K. pneumoniae [4]; [13]) of 0.097 ± 0.012. For the same compound, the “FIC Index” value (K. pneumoniae [4]; [13]) was 0.22 ± 0.026, the MIC (K. pneumoniae [4]; Klebsiella pneumoniae) was 6 µg/mL and the IC50 (PaFPPS) was 320 ± 68 nM. The IC50 (B. subtilis) was 39 ± 13 µg/mL (≈ 95.1 µM), the FIC (P. aeruginosa; [14]) was 0.27 ± 0.057 and the “FIC Index” value (P. aeruginosa; [14]) was 0.44 ± 0.12. For the same compound, the MIC (P. aeruginosa; Pseudomonas aeruginosa) was 10 µg/mL, the “mean FICI” value [5] was 0.42 ± 0.17 and the IC50 (M. smegmatis; Mycolicibacterium smegmatis, read-out: IC50 M. smegmatis, cell growth inhibition) was about 7 µg/mL (≈ 17.1 µM). For the same compound, the “IC50 M. smegmatis” value (M. smegmatis; cell growth inhibition) was 6.8 ± 3.0 µg/mL (≈ 16.6 µM), the IC50 (HEK293) was 27 ± 4 µg/mL (≈ 65.8 µM) and the IC50 (HsFPPS) was 65 ± 12 nM. It also gave an IC50 ([6]; BL21-DE3, read-out: IC50 with RA) of 19 ± 2.4 µg/mL (≈ 46.3 µM), an IC50 ([6]; BL21-DE3, read-out: IC50 without RA) of 1.6 ± 0.35 µg/mL (≈ 3.9 µM) and an IC50 [7] of 1 to 4 µg/mL (≈ 2.44 to 9.75 µM). It also gave an IC50 (EcFPPS) of 120 ± 25 nM, an IC50 (A. baumannii [8]; read-out: IC50 A. baumannii) of 2.8 ± 0.7 µg/mL (≈ 6.83 µM) and an IC50 (A. baumannii [8]; read-out: IC50 with RA) of 18 ± 4.9 µg/mL (≈ 43.9 µM). The IC50 (A. baumannii [8]; read-out: IC50 without RA) was 2.8 ± 0.7 µg/mL (≈ 6.83 µM), the IC50 (K. pneumoniae [9]; read-out: IC50 K. pneumoniae) was 2.3 ± 0.49 µg/mL (≈ 5.61 µM) and the IC50 (K. pneumoniae [9]; read-out: IC50 with RA) was 13 ± 1.8 µg/mL (≈ 31.7 µM). The IC50 (K. pneumoniae [9]; read-out: IC50 without RA) was 2.3 ± 0.49 µg/mL (≈ 5.61 µM), the IC50 [10] was over 100 µg/mL and the FICI (E. coli [11]; E. coli cell growth, combination of 32 and 11) was 0.31 ± 0.099. For the same compound, the FIC (E. coli [11]; [15]) was 0.24 ± 0.023, the “FIC Index” value (E. coli [11]; [15]) was 0.39 ± 0.15 and the MIC (E. coli [11]; Escherichia coli) was 6 µg/mL. For the same compound, the IC50 (TbFPPS) was 120 ± 26 nM, the IC50 (P. aeruginosa (PA01); read-out: IC50 P. aeruginosa) was 3.5 ± 0.78 µg/mL (≈ 8.53 µM) and the IC50 (P. aeruginosa (PA01); read-out: IC50 with RA) was 23 ± 7.8 µg/mL (≈ 56.1 µM). It also gave an IC50 (P. aeruginosa (PA01); read-out: IC50 without RA) of 3.5 ± 0.78 µg/mL (≈ 8.53 µM).
